What was measured:
Bcr/Abl fusion protein = Bcr/Abl fusion protein (Homo sapiens, UniProt P00519); test: Inhibition of human recombinant full length His-tagged Bcr-Abl expressed in baculovirus expression system using tyrosine-2 peptide as substrate after 1 hr in presence of […] ATP by FRET based Z'-LYTE assay
Method in brief: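 FRET-based Z′-Lyte kinase assay for Bcr-Abl; IC50 values are means of three independent experiments, variations <20%.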

[1] = target: T1, Discoidin domain-containing receptor 2 (Homo sapiens, UniProt Q16832); test: Binding affinity to wild type human partial length DDR2 (V555 to E855 residues) expressed in mammalian expression system after 1 hr by Kinomescan method
T1 sequence (Q16832 whole entry): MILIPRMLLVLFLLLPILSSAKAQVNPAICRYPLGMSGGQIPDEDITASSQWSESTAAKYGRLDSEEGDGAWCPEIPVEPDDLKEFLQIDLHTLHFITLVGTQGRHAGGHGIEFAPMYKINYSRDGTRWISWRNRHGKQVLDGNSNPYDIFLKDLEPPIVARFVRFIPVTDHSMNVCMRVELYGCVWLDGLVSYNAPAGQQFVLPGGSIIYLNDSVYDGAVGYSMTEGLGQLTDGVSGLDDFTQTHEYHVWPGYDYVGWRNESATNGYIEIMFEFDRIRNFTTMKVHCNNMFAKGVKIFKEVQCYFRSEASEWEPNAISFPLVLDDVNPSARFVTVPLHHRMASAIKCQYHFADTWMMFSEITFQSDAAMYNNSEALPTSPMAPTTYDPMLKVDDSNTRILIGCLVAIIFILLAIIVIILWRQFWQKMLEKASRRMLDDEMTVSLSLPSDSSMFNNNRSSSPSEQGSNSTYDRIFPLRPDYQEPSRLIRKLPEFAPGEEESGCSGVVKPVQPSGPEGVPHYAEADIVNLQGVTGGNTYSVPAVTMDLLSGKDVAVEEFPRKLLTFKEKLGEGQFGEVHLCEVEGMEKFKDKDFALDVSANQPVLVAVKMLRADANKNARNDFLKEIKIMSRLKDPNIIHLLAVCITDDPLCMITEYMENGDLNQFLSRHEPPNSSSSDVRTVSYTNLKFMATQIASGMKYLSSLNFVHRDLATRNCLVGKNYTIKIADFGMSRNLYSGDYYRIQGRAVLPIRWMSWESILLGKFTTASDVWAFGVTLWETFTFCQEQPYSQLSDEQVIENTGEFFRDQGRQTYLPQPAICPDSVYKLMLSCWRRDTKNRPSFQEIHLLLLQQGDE
Method in brief: (§1)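 KINOMEscan binding; Kd determined for DDR1 and the off-target kinases DDR2, CAMK1D, CLK4 and TTK.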

Homo sapiens = species: Homo sapiens; test: Selectivity index, ratio of IC50 for recombinant human GST-tagged DDR2 cytoplasmic domain (427 to 855 residues) expressed in baculovirus expression system to IC50 for recombinant human GST-tagged DDR1 catalytic domain (440 to 876 residues) expressed in baculovirus expression system using Fluorescein-poly GAT as substrate incubated for 1 hr in presence of ATP by LanthaScreen Eu kinase assay
Method in brief: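 Ratio of DDR2 IC50 to DDR1 IC50. Both kinases were measured by LanthaScreen Eu kinase assay. Each IC50 is the mean of three independent experiments, with variation <20%.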

[2] = target: Mast/stem cell growth factor receptor Kit (Homo sapiens, UniProt P10721); test: Inhibition of human recombinant His-tagged c-Kit cytoplasmic domain (544 to 976 residues) expressed in baculovirus expression system using Ser/Thr 6 peptide as substrate after 1 hr in presence of 300 uM ATP by FRET based Z'-LYTE assay
NCI-H1299 [3] = test: Inhibition of colony formation in human H1299 cells assessed as reduction in number of colonies measured after 10 days by crystal violet staining based assay; format: functional, cell-based
Method in brief: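 Colony formation in H1299 cells under continuous compound treatment for 10 days; colony number quantified and IC50 derived from dose-response.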

[4] = target: T2, Dual specificity protein kinase TTK (Homo sapiens, UniProt P33981); test: Binding affinity to wild-type human partial length TTK (N505 to V798 residues) expressed in bacterial expression system after 1 hr by Kinomescan method; method in brief: as §1
T2 sequence (P33981 whole entry): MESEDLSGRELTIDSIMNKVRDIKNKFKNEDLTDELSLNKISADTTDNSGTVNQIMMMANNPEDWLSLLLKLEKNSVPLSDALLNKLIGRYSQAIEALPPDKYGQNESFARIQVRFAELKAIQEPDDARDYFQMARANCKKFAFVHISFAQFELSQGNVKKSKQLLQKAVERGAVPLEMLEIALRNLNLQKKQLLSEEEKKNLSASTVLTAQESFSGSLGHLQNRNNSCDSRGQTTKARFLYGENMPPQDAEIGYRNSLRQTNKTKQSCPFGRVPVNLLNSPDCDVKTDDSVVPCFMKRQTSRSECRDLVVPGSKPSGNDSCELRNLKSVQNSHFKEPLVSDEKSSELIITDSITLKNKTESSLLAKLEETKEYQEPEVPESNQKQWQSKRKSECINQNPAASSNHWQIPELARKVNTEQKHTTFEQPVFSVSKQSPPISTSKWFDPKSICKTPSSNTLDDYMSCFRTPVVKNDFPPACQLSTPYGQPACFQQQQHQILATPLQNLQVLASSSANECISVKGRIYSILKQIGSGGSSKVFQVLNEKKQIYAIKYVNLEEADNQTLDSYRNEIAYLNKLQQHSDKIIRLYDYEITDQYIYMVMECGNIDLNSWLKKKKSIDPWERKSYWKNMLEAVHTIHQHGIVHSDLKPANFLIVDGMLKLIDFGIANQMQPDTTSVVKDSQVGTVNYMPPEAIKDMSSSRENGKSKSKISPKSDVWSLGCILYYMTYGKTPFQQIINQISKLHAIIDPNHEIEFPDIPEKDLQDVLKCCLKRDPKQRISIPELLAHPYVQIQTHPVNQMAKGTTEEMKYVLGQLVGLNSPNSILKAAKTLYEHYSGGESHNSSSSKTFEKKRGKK

[5] = target: Epithelial discoidin domain-containing receptor 1 (Homo sapiens, UniProt Q08345); test: Inhibition of recombinant human GST-tagged DDR1 catalytic domain (440 to 876 residues) expressed in baculovirus expression system using Fluorescein-poly GAT as substrate incubated for 1 hr in presence of ATP by LanthaScreen Eu kinase assay
NCI-H1299 [6] = test: Antimigratory activity against human H1299 cells assessed as reduction in wound closure at 2.5 uM after 24 hrs by bright field microscopic based wound healing assay relative to control; format: functional; conditions: NCI-H1299, 24 h
Method in brief: (§2)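 Wound healing (scratch) migration assay in H1299 cells at 1.25, 2.5 and 5.0 μM; wound closure compared with blank control groups.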

NCI-H1299 [7] = test: Antimigratory activity against human H1299 cells assessed as reduction in wound closure at 5 uM after 24 hrs by bright field microscopic based wound healing assay relative to control; format: functional; conditions: NCI-H1299, 24 h; method in brief: as §2
NCI-H1299 [8] = test: Antiinvasive activity against human H1299 cells at 2.5 uM after 24 hrs by crystal violet staining based transwell assay relative to control; format: functional; conditions: NCI-H1299, 24 h
Method in brief: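 H1299 NSCLC cells; transwell invasion assay over 24 h with compound at 1.25, 2.5 and 5.0 μM; invasion expressed relative to blank control.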

Chain of Bcr/Abl fusion protein (P00519 whole entry, the tested form may be a part): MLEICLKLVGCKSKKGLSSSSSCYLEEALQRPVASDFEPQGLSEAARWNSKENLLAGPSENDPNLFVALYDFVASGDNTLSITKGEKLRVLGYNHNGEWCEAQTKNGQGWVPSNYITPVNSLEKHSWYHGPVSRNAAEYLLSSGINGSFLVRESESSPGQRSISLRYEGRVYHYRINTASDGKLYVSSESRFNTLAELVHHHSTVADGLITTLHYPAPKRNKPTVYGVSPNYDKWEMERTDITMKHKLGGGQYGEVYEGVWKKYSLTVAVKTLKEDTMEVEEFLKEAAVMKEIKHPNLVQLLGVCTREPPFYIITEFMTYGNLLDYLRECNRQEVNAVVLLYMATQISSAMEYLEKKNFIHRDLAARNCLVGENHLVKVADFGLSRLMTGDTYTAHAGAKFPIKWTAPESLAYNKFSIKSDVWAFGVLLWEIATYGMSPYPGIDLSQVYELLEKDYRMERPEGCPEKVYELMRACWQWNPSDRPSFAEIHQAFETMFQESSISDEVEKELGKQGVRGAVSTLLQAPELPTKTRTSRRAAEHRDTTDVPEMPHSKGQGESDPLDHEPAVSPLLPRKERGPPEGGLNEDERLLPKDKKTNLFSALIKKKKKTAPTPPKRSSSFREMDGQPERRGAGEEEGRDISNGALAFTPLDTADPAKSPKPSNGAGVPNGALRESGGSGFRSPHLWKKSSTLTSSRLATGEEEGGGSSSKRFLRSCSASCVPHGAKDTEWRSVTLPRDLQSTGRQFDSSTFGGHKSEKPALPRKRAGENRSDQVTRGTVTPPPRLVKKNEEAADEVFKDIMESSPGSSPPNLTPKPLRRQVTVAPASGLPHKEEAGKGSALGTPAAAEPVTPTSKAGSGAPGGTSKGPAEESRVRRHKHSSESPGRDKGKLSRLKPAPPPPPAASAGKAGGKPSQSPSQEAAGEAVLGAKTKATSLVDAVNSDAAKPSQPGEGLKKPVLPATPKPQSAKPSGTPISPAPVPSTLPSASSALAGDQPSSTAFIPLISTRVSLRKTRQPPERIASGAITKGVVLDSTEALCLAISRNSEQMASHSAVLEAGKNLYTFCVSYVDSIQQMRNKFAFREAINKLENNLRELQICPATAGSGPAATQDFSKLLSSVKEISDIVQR
Chain of Bcr/Abl fusion protein (P11274 whole entry, further chain, the tested form may be a part): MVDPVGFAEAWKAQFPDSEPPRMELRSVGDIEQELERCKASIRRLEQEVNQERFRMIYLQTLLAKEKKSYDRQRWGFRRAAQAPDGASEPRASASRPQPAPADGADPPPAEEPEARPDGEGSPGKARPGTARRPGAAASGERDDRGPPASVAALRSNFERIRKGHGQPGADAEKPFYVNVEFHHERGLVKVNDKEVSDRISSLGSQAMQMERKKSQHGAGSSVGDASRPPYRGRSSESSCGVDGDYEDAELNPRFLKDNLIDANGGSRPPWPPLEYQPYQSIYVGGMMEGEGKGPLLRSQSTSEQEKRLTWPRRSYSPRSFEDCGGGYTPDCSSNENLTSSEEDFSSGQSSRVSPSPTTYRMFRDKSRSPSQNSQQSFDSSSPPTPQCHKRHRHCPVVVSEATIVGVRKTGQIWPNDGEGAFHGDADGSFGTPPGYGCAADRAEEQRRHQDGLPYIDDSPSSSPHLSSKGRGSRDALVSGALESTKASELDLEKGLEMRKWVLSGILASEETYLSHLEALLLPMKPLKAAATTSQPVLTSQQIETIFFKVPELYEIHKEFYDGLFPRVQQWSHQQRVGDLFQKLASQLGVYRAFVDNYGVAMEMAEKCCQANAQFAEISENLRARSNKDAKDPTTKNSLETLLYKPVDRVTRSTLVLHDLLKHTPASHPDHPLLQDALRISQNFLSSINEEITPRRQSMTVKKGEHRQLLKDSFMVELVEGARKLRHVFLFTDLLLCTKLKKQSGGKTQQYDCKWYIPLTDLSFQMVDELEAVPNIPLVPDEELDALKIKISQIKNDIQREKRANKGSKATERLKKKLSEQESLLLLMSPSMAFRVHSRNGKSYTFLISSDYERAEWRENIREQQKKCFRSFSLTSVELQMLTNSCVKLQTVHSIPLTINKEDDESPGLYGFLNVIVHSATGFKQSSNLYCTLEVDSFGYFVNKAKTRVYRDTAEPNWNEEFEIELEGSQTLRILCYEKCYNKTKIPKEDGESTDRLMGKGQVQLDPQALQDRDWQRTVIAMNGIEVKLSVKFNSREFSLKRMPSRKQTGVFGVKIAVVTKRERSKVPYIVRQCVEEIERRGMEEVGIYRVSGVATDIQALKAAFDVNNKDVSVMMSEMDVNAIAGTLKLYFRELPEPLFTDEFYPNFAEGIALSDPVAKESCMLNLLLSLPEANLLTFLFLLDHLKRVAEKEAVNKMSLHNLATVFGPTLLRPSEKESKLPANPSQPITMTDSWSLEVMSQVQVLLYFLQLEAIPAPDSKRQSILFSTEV
Chain of Epithelial discoidin domain-containing receptor 1 (Q08345 whole entry, the tested form may be a part): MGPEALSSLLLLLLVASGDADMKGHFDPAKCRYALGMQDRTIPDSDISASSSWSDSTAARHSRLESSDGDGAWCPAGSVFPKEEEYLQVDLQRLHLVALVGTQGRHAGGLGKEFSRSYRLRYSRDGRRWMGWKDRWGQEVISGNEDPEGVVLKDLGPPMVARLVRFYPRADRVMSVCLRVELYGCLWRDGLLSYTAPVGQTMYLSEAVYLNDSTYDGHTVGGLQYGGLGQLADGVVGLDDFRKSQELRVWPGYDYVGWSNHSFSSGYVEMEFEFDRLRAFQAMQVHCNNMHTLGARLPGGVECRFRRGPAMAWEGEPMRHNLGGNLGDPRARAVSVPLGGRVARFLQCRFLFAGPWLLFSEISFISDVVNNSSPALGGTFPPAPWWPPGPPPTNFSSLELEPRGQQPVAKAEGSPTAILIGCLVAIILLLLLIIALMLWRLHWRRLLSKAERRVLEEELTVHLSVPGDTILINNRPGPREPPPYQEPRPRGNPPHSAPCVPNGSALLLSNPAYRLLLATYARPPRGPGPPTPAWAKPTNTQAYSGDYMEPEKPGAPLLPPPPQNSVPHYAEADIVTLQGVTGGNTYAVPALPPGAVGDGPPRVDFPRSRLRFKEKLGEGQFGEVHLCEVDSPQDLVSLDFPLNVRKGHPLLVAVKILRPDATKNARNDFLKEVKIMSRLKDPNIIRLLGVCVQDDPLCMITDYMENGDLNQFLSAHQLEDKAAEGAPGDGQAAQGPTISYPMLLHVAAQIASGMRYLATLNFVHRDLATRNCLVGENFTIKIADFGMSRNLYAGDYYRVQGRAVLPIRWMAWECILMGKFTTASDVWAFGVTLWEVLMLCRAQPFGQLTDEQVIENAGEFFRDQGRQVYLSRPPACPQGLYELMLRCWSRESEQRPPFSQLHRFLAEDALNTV
Chain of Mast/stem cell growth factor receptor Kit (P10721 whole entry, the tested form may be a part): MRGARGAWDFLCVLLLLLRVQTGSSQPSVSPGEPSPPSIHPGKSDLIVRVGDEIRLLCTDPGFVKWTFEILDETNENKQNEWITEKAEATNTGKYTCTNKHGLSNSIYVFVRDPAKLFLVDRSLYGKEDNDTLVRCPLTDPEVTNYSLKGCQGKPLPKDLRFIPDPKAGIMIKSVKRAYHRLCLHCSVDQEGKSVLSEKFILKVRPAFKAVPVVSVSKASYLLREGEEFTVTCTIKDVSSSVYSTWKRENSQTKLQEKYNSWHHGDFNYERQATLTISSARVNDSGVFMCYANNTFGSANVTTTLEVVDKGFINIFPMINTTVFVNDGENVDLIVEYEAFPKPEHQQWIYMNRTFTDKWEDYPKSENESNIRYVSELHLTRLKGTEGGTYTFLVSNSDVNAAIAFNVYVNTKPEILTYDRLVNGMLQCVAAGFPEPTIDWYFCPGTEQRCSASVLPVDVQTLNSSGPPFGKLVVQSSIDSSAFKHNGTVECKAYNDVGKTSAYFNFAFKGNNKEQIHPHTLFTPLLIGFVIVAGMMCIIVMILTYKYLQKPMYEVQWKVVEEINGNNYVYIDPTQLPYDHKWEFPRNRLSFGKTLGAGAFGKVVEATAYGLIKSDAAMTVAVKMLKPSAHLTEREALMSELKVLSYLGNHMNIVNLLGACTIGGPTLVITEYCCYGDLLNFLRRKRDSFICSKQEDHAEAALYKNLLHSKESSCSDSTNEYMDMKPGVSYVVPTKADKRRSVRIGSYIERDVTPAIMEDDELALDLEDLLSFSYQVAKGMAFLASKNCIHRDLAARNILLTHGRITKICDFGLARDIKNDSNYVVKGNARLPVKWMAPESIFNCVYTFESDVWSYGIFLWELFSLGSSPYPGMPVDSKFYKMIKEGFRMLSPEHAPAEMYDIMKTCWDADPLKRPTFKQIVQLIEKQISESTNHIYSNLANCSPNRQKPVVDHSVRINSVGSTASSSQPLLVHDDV

`CCc1ccc(C(=O)Nc2cc(F)cc(C(F)(F)F)c2)cc1-c1cc(C)cc(-c2cnc3cnccn23)c1` was tested, and the IC50 (Bcr/Abl fusion protein) was greater than 10 µM, the Kd [1] was 86 nM and the Ratio IC50 (Homo sapiens) was 73. The IC50 [2] was greater than 10 µM, the inhibition (NCI-H1299 [3]) was “Dose-dependent effect” and the IC50 (NCI-H1299 [3]; NCI-H1299, 240 h) was 46 nM. The Kd [4] was greater than 1000 nM, the IC50 [5] was 23.8 nM and the inhibition at 2.5 µM (NCI-H1299 [6]) was 60%. For the same compound, the inhibition at 5 µM (NCI-H1299 [7]) was 84% and the inhibition at 2.5 µM (NCI-H1299 [8]) was 50%.

Source: ChEMBL document CHEMBL4342493, “Design and Optimization of 3'-(Imidazo[1,2-a]pyrazin-3-yl)-[1,1'-biphenyl]-3-carboxamides as Selective DDR1 Inhibitors” (ACS Med Chem Lett, 2020)
